The target in experiment [1] is Kappa-type opioid receptor (Cavia porcellus, UniProt P41144). Description: Binding affinity against Opioid receptor kappa 1 of Guinea pig brain homogenate using [3H]U-69593. It is filed as tissue-based.
For experiment [2], the target named is Mu-type opioid receptor (Cavia porcellus, UniProt P97266). Description: Binding affinity against Opioid receptor mu 1 from Guinea pig brain homogenate using [3H]DAMGO. It is filed as tissue-based.
For experiment [3], the species on record is Cavia porcellus. Description: Binding affinity against smooth muscle tissue of Guinea pig ileum. Format: functional. The method in brief: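 Longitudinal muscle–myenteric plexus strips from male Hartley guinea pigs (250–500 g) in oxygenated Krebs buffer at 37 °C under 1 g tension. Transmural stimulation at 0.1 Hz, 0.4 ms, supramaximal voltage, with no peptidase inhibitors. Cumulative agonist doses every 3 min; % inhibition of contraction height measured. IC50 from a Hill-equation fit of mean data from 2–4 tissues.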

In experiment [4] the target is Kappa-type opioid receptor (Cavia porcellus) (UniProt P41144). Description: Ratio of IC50 for central and peripheral kappa opioid receptor binding in guinea pig.
Chain of Kappa-type opioid receptor (Cavia porcellus) (P41144 whole entry): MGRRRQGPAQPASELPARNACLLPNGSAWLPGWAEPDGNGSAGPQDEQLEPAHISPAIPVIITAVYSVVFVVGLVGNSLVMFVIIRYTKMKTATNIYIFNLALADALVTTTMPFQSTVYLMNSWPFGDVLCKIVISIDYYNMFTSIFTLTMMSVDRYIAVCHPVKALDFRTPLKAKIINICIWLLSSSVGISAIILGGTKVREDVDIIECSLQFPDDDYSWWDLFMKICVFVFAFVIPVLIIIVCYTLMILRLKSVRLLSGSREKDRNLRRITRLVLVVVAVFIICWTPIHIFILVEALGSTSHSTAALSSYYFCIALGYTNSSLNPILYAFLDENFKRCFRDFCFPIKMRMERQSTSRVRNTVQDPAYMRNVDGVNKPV
The species named for experiment [5] is Cavia porcellus. Description: Selectivity as ratio of IC50 for mu and kappa opioid receptors.
A short description of experiment [6]: Selectivity as ratio of IC50 for delta and mu opioid receptors. As to conditions: Cavia porcellus.

*1 amine or outer side, *2 acyl side, *3 side chain or, on linkers, in order; H or OH if unused. Where a SMILES comes first, the peptide text is derived from it. Side-chain parts run from the residue outwards. [ ]: non-standard residue; d: D form. The star is where a group is joined. X2 = CC[C@H](C)[C@H](NC[C@H](CCCCN)N*)C(=O)N[C@@H](CCCN=C(N)N)C(=O)N1CCC[C@H]1C(=O)N[C@@H](CCCCN)C(N)=O; N(2-aminoethyl)Phe = O=C([C@H](Cc1ccccc1)N(CCN[*:3])[*:1])[*:2]; X4 = CC(C)C[C@@H](CN([C@@H](CCCN=C(N)N)C(=O)[*:2])[*:1])N[*:3]; X5 = NCCCC[C@@H](CN([C@@H](CCCN=C(N)N)C(=O)[*:2])[*:1])N[*:3]; X1 = CC(C)C[C@@H](C(=O)[*:2])N(C[C@H](Cc1ccccc1)N[*:3])[*:1]

Among the data in ChEMBL document CHEMBL1128535, “Synthesis using a Fmoc-based strategy and biological activities of some reduced peptide bond pseudopeptide analogues of dynorphin A1” (J Med Chem, 1995) are IC50, Ratio and Selectivity values, retold here.

Chain of Mu-type opioid receptor (P97266 whole entry): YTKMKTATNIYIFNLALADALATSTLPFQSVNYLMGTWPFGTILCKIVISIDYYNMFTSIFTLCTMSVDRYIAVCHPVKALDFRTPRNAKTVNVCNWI
Chain of Kappa-type opioid receptor (P41144 whole entry): as the sequence (P41144 whole entry) above

With `CC[C@H](C)[C@H](NC(=O)[C@H](CCCN=C(N)N)NC(=O)[C@H](CCCN=C(N)N)NC(=O)[C@H](CC(C)C)NC(=O)[C@H](Cc1ccccc1)NC(=O)CNC(=O)CNC[C@@H](N)Cc1ccc(O)cc1)C(=O)N[C@@H](CCCN=C(N)N)C(=O)N1CCC[C@H]1C(=O)N[C@@H](CCCCN)C(N)=O`, the figures for the IC50 in experiment [1], in experiment [2] and in experiment [3] were 8 nM, 96 nM and 308 nM, respectively. In experiment [4], the Ratio was found to be 38.5. For the same compound, the Selectivity in experiment [5] turned out to be 12; in experiment [6] it was 25.

Turning to `CC[C@H](C)[C@H](NC(=O)[C@H](CCCN=C(N)N)NC(=O)[C@H](CCCN=C(N)N)NC(=O)[C@H](CC(C)C)NC(=O)[C@H](Cc1ccccc1)NC(=O)CNC(=O)CNC(=O)[C@@H](N)Cc1ccc(O)cc1)C(=O)N[C@@H](CCCCN)CN1CCC[C@H]1C(=O)N[C@@H](CCCCN)C(N)=O`, the IC50 (as a rule, the point on the concentration scale where inhibition reaches its midpoint) in experiment [1] is 0.24 nM; in experiment [2], 5.2 nM; in experiment [3], 2.1 nM.

Turning to `CC[C@H](C)[C@@H](CN[C@@H](CCCN=C(N)N)C(=O)N1CCC[C@H]1C(=O)N[C@@H](CCCCN)C(N)=O)NC(=O)[C@H](CCCN=C(N)N)NC(=O)[C@H](CCCN=C(N)N)NC(=O)[C@H](CC(C)C)NC(=O)[C@H](Cc1ccccc1)NC(=O)CNC(=O)CNC(=O)[C@@H](N)Cc1ccc(O)cc1`, the figures for the IC50 in experiment [1], in experiment [2] and in experiment [3] were 0.36 nM, 4 nM and 3.7 nM, respectively.

In the case of `CC[C@H](C)[C@H](NC(=O)[C@H](CCCN=C(N)N)NC[C@H](CCCCN)NC(=O)[C@H](CC(C)C)NC(=O)[C@H](Cc1ccccc1)NC(=O)CNC(=O)CNC(=O)[C@@H](N)Cc1ccc(O)cc1)C(=O)N[C@@H](CCCN=C(N)N)C(=O)N1CCC[C@H]1C(=O)N[C@@H](CCCCN)C(N)=O`, the IC50 in experiment [1] came to 0.9 nM; in experiment [2] it was 9 nM; in experiment [3] it was 70.6 nM.

In the case of `CC[C@H](C)[C@H](NC[C@H](CCCCN)NC(=O)[C@H](CCCN=C(N)N)NC(=O)[C@H](CC(C)C)NC(=O)[C@H](Cc1ccccc1)NC(=O)CNC(=O)CNC(=O)[C@@H](N)Cc1ccc(O)cc1)C(=O)N[C@@H](CCCN=C(N)N)C(=O)N1CCC[C@H]1C(=O)N[C@@H](CCCCN)C(N)=O` (H-YGGFLR-X2), the concentration for half-maximal inhibition (IC50) in experiment [1] stood at 0.16 nM; in experiment [2], 9.2 nM; in experiment [3], 2.8 nM.

As for `CC[C@H](C)[C@H](NC(=O)[C@H](CCCN=C(N)N)NC(=O)[C@H](CCCN=C(N)N)NC(=O)[C@H](CC(C)C)NC(=O)[C@H](Cc1ccccc1)NCCNC(=O)CNC(=O)[C@@H](N)Cc1ccc(O)cc1)C(=O)N[C@@H](CCCN=C(N)N)C(=O)N1CCC[C@H]1C(=O)N[C@@H](CCCCN)C(N)=O` (H-[N(2-aminoethyl)Phe]([Gly-Tyr])LRRIRPK-NH2), the IC50 in experiment [1] is 17 nM; in experiment [2] it was 1040 nM; in experiment [3] it was 20.5 nM.

Turning to `CC[C@H](C)[C@H](NC(=O)[C@H](CCCN=C(N)N)NC(=O)[C@H](CCCN=C(N)N)NC(=O)[C@H](CC(C)C)NC[C@H](Cc1ccccc1)NC(=O)CNC(=O)CNC(=O)[C@@H](N)Cc1ccc(O)cc1)C(=O)N[C@@H](CCCN=C(N)N)C(=O)N1CCC[C@H]1C(=O)N[C@@H](CCCCN)C(N)=O` (H-[X1]([Gly-Gly-Tyr])RRIRPK-NH2), the figures for the IC50 in experiment [1], in experiment [2] and in experiment [3] were 0.55 nM, 12 nM and 16.6 nM, respectively.

Consider `CC[C@H](C)[C@H](NC(=O)[C@H](CCCN=C(N)N)NC(=O)[C@H](CCCN=C(N)N)NC[C@H](CC(C)C)NC(=O)[C@H](Cc1ccccc1)NC(=O)CNC(=O)CNC(=O)[C@@H](N)Cc1ccc(O)cc1)C(=O)N[C@@H](CCCN=C(N)N)C(=O)N1CCC[C@H]1C(=O)N[C@@H](CCCCN)C(N)=O` (H-[X4]([Phe-Gly-Gly-Tyr])RIRPK-NH2), for which the values for the IC50 in experiment [1], in experiment [2] and in experiment [3] were 0.61 nM, 0.64 nM and 21 nM, respectively. For the same compound, the Ratio in experiment [4] turned out to be 30.4. Besides, the results for the Selectivity in experiment [5] and in experiment [6] were 1 and 52, respectively.

For `CC[C@H](C)[C@H](NC(=O)[C@H](CCCN=C(N)N)NC(=O)[C@H](CCCN=C(N)N)NC[C@H](CCCCN)NC(=O)[C@H](Cc1ccccc1)NC(=O)CNC(=O)CNC(=O)[C@@H](N)Cc1ccc(O)cc1)C(=O)N[C@@H](CCCN=C(N)N)C(=O)N1CCC[C@H]1C(=O)N[C@@H](CCCCN)C(N)=O` (H-[X5]([Phe-Gly-Gly-Tyr])RIRPK-NH2), the Ratio in experiment [4] turned out to be 78.4. The Selectivity in experiment [6] was 59.
